Data on one compound can be found in ChEMBL document CHEMBL4622973, “Discovery of Potent Small-Molecule SIRT6 Activators: Structure-Activity Relationship and Anti-Pancreatic Ductal Adenocarcinoma Activity” (J Med Chem, 2020).

A word on the IC50: it is the midpoint of a concentration-inhibition curve. As a reminder, the inhibition is the percentage by which the read-out fell short of the control. Usually ΔTm stands for the change in melting temperature against a reference sample. As a reminder, the Vdss is a proportionality between amount in the body and measured concentration, not a real space. A higher Vdss goes with extensive tissue distribution. A word on the bioavailability: it is dose-corrected exposure relative to a reference, in per cent. The low end stands for little systemic uptake, the high end for much systemic uptake.

Data set [1] has as its system BXPC-3. The experiment in a line: Induction of cell cycle arrest in human BxPC3 cells assessed as increase in accumulation at G2 phase incubated for 48 hrs by propidium iodide staining based flow cytometry. The format is functional. The method in brief:
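PANC-1 and BXPC-3 cells in 6-well plates treated with a concentration series for 48 h. Stained with 50 µg/mL propidium iodide for 30 min in the dark. DNA content analysed by flow cytometry for cell-cycle phase distribution.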
(Flow cytometry measures light scatter and fluorescence of single cells or particles in a stream.)

In another data set the target is Histone deacetylase 3 (Homo sapiens, UniProt O15379). The experiment in a line: Inhibition of HDAC3 (unknown origin) by FDL assay. The method in brief:
(§1)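 Selectivity testing by FDL assay at concentrations up to 200 µM. SIRT1-2 assays run by an outside contract provider. Values reported as IC50.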

The target of data set [2] is T1, NAD-dependent protein deacylase sirtuin-6 (Homo sapiens, UniProt Q8N6T7). The experiment in a line: […] in human PANC1 cells assessed as reduction in IGF2BP3 expression levels at 25 uM incubated for 72 hrs by Western blot analysis. Particulars: PANC-1. It counts as cell-based. Put shortly: (§2)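 Cells incubated 72 h with various compound concentrations; whole-cell RIPA lysates with protease inhibitors, BCA-normalised, separated on 12% SDS-PAGE, transferred to PVDF, blocked in 5% milk or BSA. Probed 10 h at 4 °C with antibodies to SIRT6, acetyl-H3K9/K18/K56, total H3, Lin28b, Myc, IGF2BP3, β-actin; HRP secondary, chemiluminescent detection.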
T1 sequence (Q8N6T7 whole entry): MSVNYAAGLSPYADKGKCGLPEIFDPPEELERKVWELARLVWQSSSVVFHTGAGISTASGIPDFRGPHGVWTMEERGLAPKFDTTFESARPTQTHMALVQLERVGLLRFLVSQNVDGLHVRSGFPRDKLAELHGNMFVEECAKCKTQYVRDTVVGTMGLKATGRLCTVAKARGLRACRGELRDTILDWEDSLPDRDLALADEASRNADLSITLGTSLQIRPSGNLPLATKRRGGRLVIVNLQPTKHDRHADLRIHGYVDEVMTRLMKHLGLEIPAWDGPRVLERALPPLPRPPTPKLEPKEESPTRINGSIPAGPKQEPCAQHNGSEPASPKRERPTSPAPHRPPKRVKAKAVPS
On the technique in general: In western blotting, separated proteins are transferred to a membrane and probed.

In a further data set the test system is HepG2. In words: Antiproliferative activity against human HepG2 cells assessed as reduction in cell viability incubated for 72 hrs by MTT assay. The format is functional, cell-based. For orientation: Tetrazolium dyes change colour on reduction, which living cells bring about.
Data set [3] deals with T1, NAD-dependent protein deacylase sirtuin-6. The experiment in a line: […] in human BxPC3 cells assessed as reduction in H3K56ac levels incubated for 72 hrs by Western blot analysis. Particulars: BXPC-3. It counts as cell-based. The method in brief:
as §2

In another data set the test system is ASPC1. In words: Inhibition of cell migration of human AsPC1 cells at 10 umol/L incubated for 24 hrs by inverted microscopy relative to control. It counts as functional. The conditions noted are these: ASPC1, 24 h. Put shortly: (§3)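 PDAC cells are grown to a confluent monolayer at 37 °C in 5% CO2. The monolayer is scratched with a 200 μL pipette tip to make a gap of constant width, then washed with PBS. Cells are exposed to a range of compound concentrations. They are imaged by inverted microscope after 24 h. Migrated cells are counted by hand, and inhibition is expressed relative to untreated wells (100%).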

Data set [4] deals with T1, NAD-dependent protein deacylase sirtuin-6. In words: […] in human PANC1 cells assessed as reduction in Lin28b expression levels at 25 uM incubated for 72 hrs by Western blot analysis. It counts as cell-based. The conditions noted are these: PANC-1. Put shortly:
as §2

The nature of data set [5]: AUC (0 to infinity) in Sprague-Dawley rat at 2 mg/kg, iv after 0.25 to 24 hrs by LC-MS/MS analysis. It counts as ADME, organism-based. Set-up: dose 2 mg/kg, route intravenous, time infinity. The conditions noted are these: in vivo. The method in brief:
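Male Sprague-Dawley rats, 6-8 weeks old. Dosing solution of 10 (PO) or 2 (IV) mg/mL in 5% DMSO, 10% Solutol and 85% saline, pH 7. Blood taken by cardiac puncture at 0.083–24 h (PO) or 0.25–24 h (IV). Plasma levels measured by LC-MS/MS. Values are mean ± SD, n = 3.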

Data set [6] concerns the target T1, NAD-dependent protein deacylase sirtuin-6. In words: […] in human PANC1 cells assessed as reduction in H3K9ac levels incubated for 72 hrs by Western blot analysis. The format is cell-based. Particulars: PANC-1. The method in brief: as §2
For data set [7], the system named is BXPC-3. The experiment in a line: Inhibition of colony formation in human BxPC3 cells incubated for 9 to 18 days by crystal violet staining based assay. It counts as functional, cell-based. The method in brief: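 Cells are seeded per well at the line-specific density: BXPC-3 750, PANC-1 500, AsPC-1 2200, MIAPaCa-2 500. Compound at several concentrations is added after 24 h. Incubation runs 9–18 days (BXPC-3 18 days, PANC-1 14 days). Cells are then fixed with 4% paraformaldehyde and stained with crystal violet, and colonies of more than 50 cells are counted.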

Data set [8] deals with NAD-dependent protein deacetylase sirtuin-1 (Homo sapiens, UniProt Q96EB6). The experiment in a line: Inhibition of SIRT1 (unknown origin) by FDL assay. The method in brief:
as §1

Data set [9] concerns BXPC-3. The experiment in a line: Inhibition of cell migration of human BxPC3 cells at 10 umol/L incubated for 24 hrs by inverted microscopy relative to control. The format is functional. Particulars: BXPC-3, 24 h. The method in brief:
as §3

Data set [10] deals with T1, NAD-dependent protein deacylase sirtuin-6. The experiment in a line: […] in human PANC1 cells assessed as reduction in H3K18ac levels incubated for 72 hrs by Western blot analysis. It counts as cell-based. Particulars: PANC-1. Put shortly: as §2
The target is the same in data set [11]. The experiment in a line: Activation of N-terminal his-tagged human SIRT6 expressed in Escherichia coli M15 [pREP4] assessed as increase in peptide demyristoylation incubated for 120 mins using Ac-EALPKK(Myr)-AMC substrate by HPLC analysis. Put shortly:
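SIRT6 (10 μM) incubated with 100 μM Ac-EALPKK(Myr)-AMC, 3 mM NAD⁺ in assay buffer, with DMSO or 25 μM compound, 37 °C for 2 h. Quenched with 100 mM HCl/160 mM acetic acid at 37 °C for 30 min, centrifuged, supernatant analysed by reverse-phase C18 HPLC, water/acetonitrile with 0.1% TFA.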

In data set [12] the target is NAD-dependent protein deacetylase sirtuin-2 (Homo sapiens, UniProt Q8IXJ6). In words: Inhibition of SIRT2 (unknown origin) by FDL assay. The method in brief: as §1
Chain of NAD-dependent protein deacetylase sirtuin-2 (Q8IXJ6 whole entry): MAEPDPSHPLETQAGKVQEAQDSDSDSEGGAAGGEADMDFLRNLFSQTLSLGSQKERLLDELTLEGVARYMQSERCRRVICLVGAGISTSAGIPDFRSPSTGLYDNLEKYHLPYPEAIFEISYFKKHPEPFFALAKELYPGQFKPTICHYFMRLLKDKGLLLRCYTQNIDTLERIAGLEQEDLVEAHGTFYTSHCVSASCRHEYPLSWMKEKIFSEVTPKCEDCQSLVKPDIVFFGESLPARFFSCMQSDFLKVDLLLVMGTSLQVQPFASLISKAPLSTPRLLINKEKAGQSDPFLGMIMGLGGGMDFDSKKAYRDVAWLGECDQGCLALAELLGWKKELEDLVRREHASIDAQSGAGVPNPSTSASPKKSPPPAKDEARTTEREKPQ
The subject of data set [13] is PANC-1. In words: Antiproliferative activity against human PANC1 cells assessed as reduction in cell viability incubated for 72 hrs by MTT assay. It counts as functional, cell-based. The method in brief:
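PDAC cells grown in DMEM or RPMI1640 with 10% FBS and penicillin/streptomycin at 37 °C, 5% CO2. Plated in triplicate, then treated with a concentration series for 72 h. Viability read by MTT. IC50 calculated from dose-response curves.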

In data set [14] the target is T1, NAD-dependent protein deacylase sirtuin-6. In words: Binding affinity to N-terminal his-tagged human SIRT6 expressed in Escherichia coli M15 [pREP4] assessed as change in melting temperature at 20 uM by SYPRO orange dye based DSF assay.
Data set [15] can be described thus: Volume of distribution at steady state in Sprague-Dawley rat at 2 mg/kg, iv after 0.25 to 24 hrs by LC-MS/MS analysis. The conditions noted are these: in vivo. It counts as ADME, organism-based. Put shortly: (§4)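 Male Sprague-Dawley rats, 6–8 weeks old, received a single dose of 10 mg/kg p.o. or 2 mg/kg i.v. The vehicle was 5% DMSO, 10% Solutol and 85% saline at pH 7. Blood was taken by cardiac puncture at 0.083–24 h (p.o.) or 0.25–24 h (i.v.), and plasma was measured by LC-MS/MS. Values are mean ± SD, n = 3.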

Data set [16] can be described thus: Oral bioavailability in Sprague-Dawley rat at 10 mg/kg after 0.083 to 24 hrs by LC-MS/MS analysis. It counts as ADME, organism-based. The conditions noted are these: in vivo. Put shortly:
as §4

Data set [17] addresses T1, NAD-dependent protein deacylase sirtuin-6. In words: In-vivo activation of SIRT6 in BALB/c nude mouse xenografted with human PANC1 cells assessed as reduction in Lin28b expression at 150 mg/kg/day, po for 30 days by IHC analysis. It counts as functional, organism-based. Particulars: PANC-1. The method in brief:
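Female BALB/c nude mice (6–8 weeks) bearing subcutaneous PANC-1 xenografts (5×10⁶–1×10⁷ cells, right flank), randomised at 130–150 mm³ tumours; oral dosing daily for 30 days versus vehicle (n=6). Tumour tissue stained by immunohistochemistry.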

Data set [18] concerns PANC-1. The experiment in a line: Antiproliferative activity against human PANC1 cells at 3.3 to 10 uM incubated for 24 hrs by EdU incorporation assay. It counts as functional, cell-based. Put shortly: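 Cells seeded per well at 8000 (BXPC-3) or 4600 (PANC-1), then treated with a concentration series for 24 h. EdU incorporation detected with an EdU-Apollo kit, with Hoechst counterstain. EdU-positive cells counted by high-content imaging across 10 fields.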

Each structure is given as a SMILES string. Active and inactive are the calls of the source. The rule behind the calls is not given here.

Chain of Histone deacetylase 3 (O15379 whole entry): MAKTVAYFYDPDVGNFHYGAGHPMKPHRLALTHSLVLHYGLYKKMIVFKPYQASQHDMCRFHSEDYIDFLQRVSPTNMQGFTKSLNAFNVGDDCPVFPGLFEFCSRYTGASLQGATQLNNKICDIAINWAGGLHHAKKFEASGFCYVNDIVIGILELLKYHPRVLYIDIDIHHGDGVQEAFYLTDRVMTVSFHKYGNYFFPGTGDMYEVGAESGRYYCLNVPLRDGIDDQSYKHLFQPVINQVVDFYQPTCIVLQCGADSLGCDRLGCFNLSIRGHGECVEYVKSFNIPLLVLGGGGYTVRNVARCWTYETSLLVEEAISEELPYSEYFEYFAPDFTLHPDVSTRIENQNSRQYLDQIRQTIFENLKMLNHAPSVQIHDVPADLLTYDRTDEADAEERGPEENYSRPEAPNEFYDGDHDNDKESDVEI
Chain of NAD-dependent protein deacetylase sirtuin-1 (Q96EB6 whole entry): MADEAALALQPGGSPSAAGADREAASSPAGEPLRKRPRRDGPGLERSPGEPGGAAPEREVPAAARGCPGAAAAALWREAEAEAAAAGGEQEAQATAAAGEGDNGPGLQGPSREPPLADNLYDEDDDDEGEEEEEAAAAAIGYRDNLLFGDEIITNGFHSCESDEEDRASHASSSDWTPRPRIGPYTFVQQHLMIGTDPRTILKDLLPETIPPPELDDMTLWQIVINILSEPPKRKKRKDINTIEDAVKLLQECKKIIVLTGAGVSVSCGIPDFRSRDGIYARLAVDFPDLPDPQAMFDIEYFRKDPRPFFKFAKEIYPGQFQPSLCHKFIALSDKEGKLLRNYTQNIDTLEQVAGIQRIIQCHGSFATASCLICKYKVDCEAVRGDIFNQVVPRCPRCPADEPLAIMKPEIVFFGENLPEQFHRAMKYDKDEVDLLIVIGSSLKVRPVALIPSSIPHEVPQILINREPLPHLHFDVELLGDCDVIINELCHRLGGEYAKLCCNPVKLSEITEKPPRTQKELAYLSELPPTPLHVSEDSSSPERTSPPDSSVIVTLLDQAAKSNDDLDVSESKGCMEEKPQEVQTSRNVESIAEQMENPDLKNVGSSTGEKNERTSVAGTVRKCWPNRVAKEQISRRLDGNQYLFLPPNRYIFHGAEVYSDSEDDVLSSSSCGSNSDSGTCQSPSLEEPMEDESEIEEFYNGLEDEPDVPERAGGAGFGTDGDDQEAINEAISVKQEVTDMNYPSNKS

As for `O=C(NC(c1ccccc1)c1ccccc1)c1cc(-c2cc3ccccc3o2)nc2ccccc12`, the Activity result in the data set on BXPC-3 [1] and with PANC-1 [13] was “Dose-dependent effect” in each case. For the same compound, the IC50 on Histone deacetylase 3 was above 200 µM; in data set [8] it was 171 µM; in data set [12] it was above 200 µM; in the data set on PANC-1 [13] (PANC-1, 72 h) it was 4.13 µM. In addition, the inhibition result in data set [2] and in data set [4] was “Active” in each case. In addition, the outcome (with HepG2; in data set [11]; in data set [17]; with PANC-1 [18]) was Active. Moreover, the inhibition entry (in [3]; in [6]; with BXPC-3 [7]; in data set [10]) was “Dose-dependent effect” each time. Moreover, the inhibition at 10 µM in the data set on ASPC1 worked out at 55.4%; in the data set on BXPC-3 [9], 70%. The compound further showed an AUC in [5] of 3381.49 ng·mL·h. The ΔTm in [14] amounted to 1.01 °C. This compound registered a Vdss in [15] of 1112.8 L/kg. Also, in data set [16], the bioavailability worked out at 4.24%.
